Experimental data taken from ChEMBL document CHEMBL1125592, “Calcium channel blocking and positive inotropic activities of ethyl 5-cyano-1,4-dihydro-6-methyl-2-[(phenylsulfonyl)methyl]-4-aryl-3- pyridine-carboxylate and analogues. Synthesis and structure-activity relationships” (J Med Chem, 1991).
Active and inactive are the calls of the source. The calls are words filed in the database; no cut-off is given here.

Experiments:
Oryctolagus cuniculus [1] = species on record: Oryctolagus cuniculus; assay: Vasorelaxant effect at a concentration of 10e-4 M on rabbit aortic rings previously contracted with 1.0 uM Norepinephrine.; assay type: functional
Summary of the method: (§1)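 Rabbit aortic rings precontracted with 50 mM KCl or 1.0 μM norepinephrine, then exposed to increasing concentrations of test agent. Relaxation recorded at each concentration.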

Oryctolagus cuniculus [2] = species on record: Oryctolagus cuniculus; assay: Vasorelaxant effect at a concentration of 10e-4 M on rabbit aortic rings previously contracted with 50 mM KCl.; assay type: functional; summary of the method: as §1
Oryctolagus cuniculus [3] = species on record: Oryctolagus cuniculus; assay: Vasorelaxant effect at a concentration of 10e-5 M on rabbit aortic rings previously contracted with 1.0 uM Norepinephrine.; assay type: functional; summary of the method: as §1
Oryctolagus cuniculus [4] = species on record: Oryctolagus cuniculus; assay: Vasorelaxant effect at a concentration of 10e-5 M on rabbit aortic rings previously contracted with 50 mM KCl.; assay type: functional; summary of the method: as §1
Oryctolagus cuniculus [5] = species on record: Oryctolagus cuniculus; assay: Vasorelaxant effect at a concentration of 10e-6 M on rabbit aortic rings previously contracted with 1.0 uM Norepinephrine.; assay type: functional; summary of the method: as §1
Oryctolagus cuniculus [6] = species on record: Oryctolagus cuniculus; assay: Vasorelaxant effect at a concentration of 10e-6 M on rabbit aortic rings previously contracted with 50 mM KCl.; assay type: functional; summary of the method: as §1
Oryctolagus cuniculus [7] = species on record: Oryctolagus cuniculus; assay: Vasorelaxant effect at a concentration of 10e-7 M on rabbit aortic rings previously contracted with 1.0 uM Norepinephrine.; assay type: functional; summary of the method: as §1
Oryctolagus cuniculus [8] = species on record: Oryctolagus cuniculus; assay: Vasorelaxant effect at a concentration of 10e-7 M on rabbit aortic rings previously contracted with 50 mM KCl.; assay type: functional; summary of the method: as §1
Oryctolagus cuniculus [9] = species on record: Oryctolagus cuniculus; assay: Vasorelaxant effect at a concentration of 10e-8 M on rabbit aortic rings previously contracted with 1.0 uM Norepinephrine.; assay type: functional; settings: Aorta; summary of the method: as §1
Oryctolagus cuniculus [10] = species on record: Oryctolagus cuniculus; assay: Vasorelaxant effect at a concentration of 10e-8 M on rabbit aortic rings previously contracted with 50 mM KCl.; assay type: functional; settings: Aorta; summary of the method: as §1
Oryctolagus cuniculus [11] = species on record: Oryctolagus cuniculus; assay: Vasorelaxant effect at a concentration of 10e-9 M on rabbit aortic rings previously contracted with 1.0 uM Norepinephrine.; assay type: functional; settings: Aorta; summary of the method: as §1
Oryctolagus cuniculus [12] = species on record: Oryctolagus cuniculus; assay: Vasorelaxant effect at a concentration of 10e-9 M on rabbit aortic rings previously contracted with 50 mM KCl.; assay type: functional; settings: Aorta; summary of the method: as §1
Rattus norvegicus [13] = species on record: Rattus norvegicus; assay: Compound was tested for the cardiovascular activity in isolated rat heart. Value represents the concentration producing 25% increase in CF (cardiac flow); NA indicates not active; assay type: functional
Summary of the method: (§2)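 Isolated Langendorff-perfused rat heart. Coronary flow (CF), LV +dP/dtmax and heart rate recorded during exposure to test agent. Value is the concentration giving a 25% rise in CF or in LV +dP/dtmax, mean ± SE. At least two hearts per compound.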

[14] = target: Voltage-gated L-type calcium channel (Rattus norvegicus, UniProt P22002+Q02485+P27732); assay: Affinity to bind dihydropyridine receptor (DHP receptor) by inhibiting the radioligand [3H]nitrendipine; assay type: protein assay
Summary of the method: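 [3H]nitrendipine displacement, rat brain cortical membranes. Each compound first screened at 1000 nM; if inhibition exceeded 40%, a four- to seven-point curve with unlabeled compound was run. IC50 generally mean of two experiments, each in triplicate. ">1000 nM" means under 40% inhibition of control binding at 1000 nM.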

Rattus norvegicus [15] = species on record: Rattus norvegicus; assay: Cardiovascular activity in isolated rat heart, concentration producing 25% increase in CF (cardiac flow).; assay type: functional; summary of the method: as §2
Rattus norvegicus [16] = species on record: Rattus norvegicus; assay: Compound was tested for the cardiovascular activity in isolated rat heart. Value represents the concentration producing 25% increase in LV + dP/dtmax; NA indicates not active; assay type: functional; summary of the method: as §2
Rattus norvegicus [17] = species on record: Rattus norvegicus; assay: Compound was tested for its effect on coronary vasodilator in isolated rat hearts.; assay type: functional
Summary of the method: (§3)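 Coronary vasodilation and ventricular contractility measured in isolated Langendorff-perfused rat hearts. EC25 (concentration raising the parameter by 25%) given as mean ± SEM of four to six hearts.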

Rattus norvegicus [18] = species on record: Rattus norvegicus; assay: Compound was tested for its effect on ventricular cantractility in isolated rat hearts.; assay type: functional, Cardiac ventricle; summary of the method: as §3
Rattus norvegicus [19] = species on record: Rattus norvegicus; assay: Cardiovascular activity in isolated rat heart, concentration producing 25% increase in LV + dP/dtmax.; assay type: functional; summary of the method: as §2
Oryctolagus cuniculus [20] = species on record: Oryctolagus cuniculus; assay: Vasoconstrictor effect at a concentration of 10e-7 M using partially depolarized isolated rings from rabbit.; assay type: functional
Oryctolagus cuniculus [21] = species on record: Oryctolagus cuniculus; assay: Vasoconstrictor effect at a concentration of 10e-8 M using nondepolarized isolated rings from rabbit.; assay type: functional
Oryctolagus cuniculus [22] = species on record: Oryctolagus cuniculus; assay: Vasoconstrictor effect at a concentration of 10e-8 M using partially depolarized isolated rings from rabbit.; assay type: functional
Oryctolagus cuniculus [23] = species on record: Oryctolagus cuniculus; assay: Vasoconstrictor effect at a concentration of 10e-6 M using nondepolarized isolated rings from rabbit.; assay type: functional
Oryctolagus cuniculus [24] = species on record: Oryctolagus cuniculus; assay: Vasoconstrictor effect at a concentration of 10e-6 M using partially depolarized isolated rings from rabbit.; assay type: functional
Oryctolagus cuniculus [25] = species on record: Oryctolagus cuniculus; assay: Vasoconstrictor effect at a concentration of 10e-7 M using nondepolarized isolated rings from rabbit.; assay type: functional
Oryctolagus cuniculus [26] = species on record: Oryctolagus cuniculus; assay: Vasoconstrictor effect at a concentration of 10e-9 M using nondepolarized isolated rings from rabbit.; assay type: functional
Oryctolagus cuniculus [27] = species on record: Oryctolagus cuniculus; assay: Vasoconstrictor effect at a concentration of 10e-9 M using partially depolarized isolated rings from rabbit.; assay type: functional
Oryctolagus cuniculus [28] = species on record: Oryctolagus cuniculus; assay: Vasoconstrictor effect at a concentration of 3 x 10e-8 M using nondepolarized isolated rings from rabbit.; assay type: functional
Oryctolagus cuniculus [29] = species on record: Oryctolagus cuniculus; assay: Vasoconstrictor effect at a concentration of 3 x 10e-8 M using partially depolarized isolated rings from rabbit.; assay type: functional
Oryctolagus cuniculus [30] = species on record: Oryctolagus cuniculus; assay: Vasoconstrictor effect at a concentration of 3 x 10e-9 M using nondepolarized isolated rings from rabbit.; assay type: functional
Oryctolagus cuniculus [31] = species on record: Oryctolagus cuniculus; assay: Vasoconstrictor effect at a concentration of 3 x 10e-9 M using partially depolarized isolated rings from rabbit.; assay type: functional

**Q.** What does the source list for NITROPRUSSIDE?
**A.** Vasorelaxant effect (Oryctolagus cuniculus [1]; Aorta): 55.8; Vasorelaxant effect (Oryctolagus cuniculus [2]; Aorta): 52.1; Vasorelaxant effect (Oryctolagus cuniculus [3]; Aorta): 39.8; Vasorelaxant effect (Oryctolagus cuniculus [4]; Aorta): 40.4; Vasorelaxant effect (Oryctolagus cuniculus [5]; Aorta): 22.8; Vasorelaxant effect (Oryctolagus cuniculus [6]; Aorta): 22; Vasorelaxant effect (Oryctolagus cuniculus [7]; Aorta): 7; Vasorelaxant effect (Oryctolagus cuniculus [8]; Aorta): 5.6; Vasorelaxant effect (Oryctolagus cuniculus [9]): 0.7; Vasorelaxant effect (Oryctolagus cuniculus [10]): -4.8; Vasorelaxant effect (Oryctolagus cuniculus [11]): -0.003; Vasorelaxant effect (Oryctolagus cuniculus [12]): -5.9

**Q.** For `CCOC(=O)C1=C(C[S+]([O-])c2ccccc2)NC(C)=C(C#N)C1c1cccc([N+](=O)[O-])c1` (stereo in doubt; 32a), which EC25 (Rattus norvegicus [13]) is on record?
**A.** inactive

**Q.** How did the EC25 (Rattus norvegicus [13]) turn out when `CCOC(=O)C1=C(C[S+]([O-])c2ccccc2)NC(C)=C(C#N)C1c1ccccc1C(F)(F)F` (stereo in doubt; 29a) was run?
**A.** inactive

**Q.** Which results are given for `CC1=C(C#N)C(c2ccccc2C(F)(F)F)/C(=C(\O)OC(C)C)C(C[S+]([O-])c2ccccc2)=N1` (stereo not given)?
**A.** IC50 [14]: 500 nM; EC25 (Rattus norvegicus [15]): 240 nM; EC25 (Rattus norvegicus [16]): inactive

**Q.** With `CCOC(=O)C1=C(CS(=O)(=O)c2ccncc2)NC(C)=C(C#N)C1c1ccccc1C(F)(F)F` (stereo in doubt; 54A) as the compound, how does the IC50 [14] read?
**A.** 152 nM

**Q.** What about the EC25 (Rattus norvegicus [17]) of the same compound?
**A.** 128 nM

**Q.** And the EC25 (Rattus norvegicus [18])?
**A.** 701 nM

**Q.** `CCO/C(O)=C1\C(CS(=O)(=O)c2ccc(N)cc2)=NC(C)=C(C#N)C1c1ccccc1C(F)(F)F` (stereo not given) was tested. Which IC50 [14] did it give?
**A.** 1000 nM

**Q.** And the Vasorelaxant effect (Oryctolagus cuniculus [1])?
**A.** 5

**Q.** And the Vasorelaxant effect (Oryctolagus cuniculus [2])?
**A.** 69

**Q.** What about the Vasorelaxant effect (Oryctolagus cuniculus [3]) of the same compound?
**A.** 2

**Q.** What about the Vasorelaxant effect (Oryctolagus cuniculus [4]) of the same compound?
**A.** 38

**Q.** What about the Vasorelaxant effect (Oryctolagus cuniculus [5]) of the same compound?
**A.** 2

**Q.** What about the Vasorelaxant effect (Oryctolagus cuniculus [6]) of the same compound?
**A.** 5

**Q.** What about the Vasorelaxant effect (Oryctolagus cuniculus [7]) of the same compound?
**A.** 2

**Q.** And the Vasorelaxant effect (Oryctolagus cuniculus [8])?
**A.** 2

**Q.** What about the EC25 (Rattus norvegicus [15]) of the same compound?
**A.** 940 nM

**Q.** What about the EC25 (Rattus norvegicus [19]) of the same compound?
**A.** 840 nM

**Q.** Which results are given for `CCO/C(O)=C1\C(C[S+]([O-])c2ccccc2Cl)=NC(C)=C(C#N)C1c1ccccc1C(F)(F)F` (stereo not given)?
**A.** IC50 [14]: > 1000 nM; EC25 (Rattus norvegicus [15]): 260 nM; EC25 (Rattus norvegicus [19]): 200 nM

**Q.** What does the source list for `CCO/C(O)=C1\C(CS(=O)(=O)c2ccccc2)=NC(C)=C(C#N)C1c1ccccc1C(F)(F)F` (stereo not given)?
**A.** IC50 [14]: 120 nM; Vasorelaxant effect (Oryctolagus cuniculus [1]): 23; Vasorelaxant effect (Oryctolagus cuniculus [2]): 80; Vasorelaxant effect (Oryctolagus cuniculus [3]): 13; Vasorelaxant effect (Oryctolagus cuniculus [4]): 67; Vasorelaxant effect (Oryctolagus cuniculus [5]): 7; Vasorelaxant effect (Oryctolagus cuniculus [6]): 24; Vasorelaxant effect (Oryctolagus cuniculus [7]): 5; Vasorelaxant effect (Oryctolagus cuniculus [8]): 4; EC25 (Rattus norvegicus [15]): 70 nM; EC25 (Rattus norvegicus [19]): 110 nM

**Q.** How did the IC50 [14] turn out when `CCO/C(O)=C1\C(CS(=O)(=O)c2ccccc2F)=NC(C)=C(C#N)C1c1ccccc1C(F)(F)F` (stereo not given) was run?
**A.** > 1000 nM

**Q.** And the EC25 (Rattus norvegicus [15])?
**A.** 90 nM

**Q.** What about the EC25 (Rattus norvegicus [19]) of the same compound?
**A.** 390 nM

**Q.** For `CCOC(=O)C1=C(C[S+]([O-])c2ccccc2)N(CCN(CC)CC)C(C)=C(C#N)C1c1ccccc1C(F)(F)F` (stereo not given), which IC50 [14] is on record?
**A.** > 1000 nM

**Q.** What about the EC25 (Rattus norvegicus [15]) of the same compound?
**A.** 500 nM

**Q.** And the EC25 (Rattus norvegicus [19])?
**A.** 330 nM

**Q.** Which results are given for `CCO/C(O)=C1\C(CS(=O)(=O)c2ccccc2)=NC(C)=C(C#N)C1c1ccccc1` (stereo not given)?
**A.** IC50 [14]: 480 nM; Vasorelaxant effect (Oryctolagus cuniculus [1]): 6; Vasorelaxant effect (Oryctolagus cuniculus [2]): 54; Vasorelaxant effect (Oryctolagus cuniculus [3]): 0; Vasorelaxant effect (Oryctolagus cuniculus [4]): 26; Vasorelaxant effect (Oryctolagus cuniculus [5]): 1; Vasorelaxant effect (Oryctolagus cuniculus [6]): 1; Vasorelaxant effect (Oryctolagus cuniculus [7]): 0; Vasorelaxant effect (Oryctolagus cuniculus [8]): 4; EC25 (Rattus norvegicus [13]): inactive; EC25 (Rattus norvegicus [19]): 960 nM

**Q.** Which results are given for `COC(=O)C1=C(C)NC(C)=C([N+](=O)[O-])C1c1ccccc1C(F)(F)F` (stereo not given)?
**A.** Vasoconstriction effect (Oryctolagus cuniculus [20]): 82.1; Vasoconstriction effect (Oryctolagus cuniculus [21]): 0; Vasoconstriction effect (Oryctolagus cuniculus [22]): 32.4; Vasoconstriction effect (Oryctolagus cuniculus [23]): 15.9; Vasoconstriction effect (Oryctolagus cuniculus [24]): 93.2; Vasoconstriction effect (Oryctolagus cuniculus [25]): 10; Vasoconstriction effect (Oryctolagus cuniculus [26]): 0; Vasoconstriction effect (Oryctolagus cuniculus [27]): 3.2; Vasoconstriction effect (Oryctolagus cuniculus [28]): 1.5; Vasoconstriction effect (Oryctolagus cuniculus [29]): 59.2; Vasoconstriction effect (Oryctolagus cuniculus [30]): 0; Vasoconstriction effect (Oryctolagus cuniculus [31]): 10.2

**Q.** For `CCO/C(O)=C1\C(C[S+]([O-])c2ccc(OC)cc2)=NC(C)=C(C#N)C1c1ccccc1C(F)(F)F` (stereo not given), which IC50 [14] is on record?
**A.** 1200 nM

**Q.** And the EC25 (Rattus norvegicus [15])?
**A.** 300 nM

**Q.** What about the EC25 (Rattus norvegicus [16]) of the same compound?
**A.** inactive

**Q.** `CC1=C(C#N)C(c2ccccc2C(F)(F)F)/C(=C(\O)OCCN(C)Cc2ccccc2)C(C[S+]([O-])c2ccccc2)=N1` (stereo not given) was tested. Which IC50 [14] did it give?
**A.** > 1000 nM

**Q.** What about the EC25 (Rattus norvegicus [15]) of the same compound?
**A.** 420 nM

**Q.** And the EC25 (Rattus norvegicus [19])?
**A.** 120 nM
